# Assay results collected from several papers.
# Lines come from different studies, so protocols differ.
# Cell line: MCF7
# Observed: cell growth or viability
Structure (SMILES),technique,concentration,time,measurement,value
CC(=O)Nc1ccc(/C(C)=N/N=c2\sc(C(C)=O)nn2-c2ccc(C)cc2)cc1,MTT,5 µM,,viability,21.2%
C[C@@H]1CC[C@@H]([C@](C)(O)CNCc2cccc3ccccc23)[C@H](OCc2ccccc2)C1,MTT,30 µM,72 h,inhibition,92.2%
CC(=O)c1c(C)c2cnc(Nc3ccc(N4CCNCC4)cn3)nc2n(C2CCCC2)c1=O,,,5 days,EC50,0.0383 µM
COc1ccc(-c2cc(-c3ccc(C)cc3)nc3[nH]c(=O)[nH]c(=O)c23)cc1OC,MTT,,48 h,IC50,26.6 µM
O=C(Nc1ccc(Oc2nnc(-c3ccc(Cl)cc3)c3ccccc23)cc1)c1ccccc1,MTT,2.5 µM,,cell death,93.4%
C=C(COCc1ccccc1)[C@@H]1CC[C@@H](C)C[C@H]1OCc1ccccc1,MTT,30 µM,72 h,inhibition,40.3%
COc1cc2ncnc(Nc3ccc4c(c3)/C(=C/c3ccccc3)C(=O)N4)c2cc1OC,MTT,,,IC50,18.6 µM
C[C@@H]1CC[C@@H]([C@](C)(O)CNCc2ccccc2F)[C@H](OCc2ccccc2)C1,MTT,30 µM,72 h,inhibition,89.6%
Cc1nc(NC(=O)N2CCC[C@H]2C(N)=O)sc1-c1ccnc(C(C)(C)C(F)(F)F)c1,,,5 days,EC50,0.177 µM
CC(=O)c1nn(-c2ccccc2Cl)/c(=N/N=C(\C)c2ccc(NC(=O)c3ccccc3)cc2)s1,MTT,10 µM,,viability,5.78%
C[C@@H]1CC[C@@H]([C@](C)(O)CNCc2ccccc2)[C@H](OCc2ccccc2)C1,MTT,30 µM,72 h,inhibition,98%
CC(=O)Nc1ccc(Oc2nnc(-c3ccc(Cl)cc3)c3ccccc23)cc1,MTT,2.5 µM,,cell death,94.2%
CCOC(=O)c1nn(-c2cccc(Cl)c2)/c(=N/N=C(\C)c2ccc(NC(=O)c3ccccc3)cc2)s1,MTT,5 µM,,viability,2.46%
CC(=NNC(N)=S)c1ccc(Nc2nnc(-c3ccc(Cl)cc3)c3ccccc23)cc1,MTT,1.25 µM,,cell death,94.5%
COc1cccc2c1C(=O)c1c(O)c3c(c(O)c1C2=O)C[C@@](O)(C(=O)CO)C[C@@H]3O[C@H]1C[C@H](N)[C@H](O)[C@H](C)O1,MTT,100 µM,48 h,inhibition,96.8%
CO[C@H]1C[C@@H]2CC[C@@H](C)[C@@](O)(O2)C(=O)C(=O)N2CCCC[C@H]2C(=O)O[C@H]([C@H](C)C[C@@H]2CC[C@@H](OCCO)[C@H](OC)C2)CC(=O)[C@H](C)/C=C(\C)[C@@H](O)[C@@H](OC)C(=O)[C@H](C)C[C@H](C)/C=C/C=C/C=C/1C,,,5 days,EC50,0.0014 µM
CC(=NNC(=S)Nc1ccccc1)c1ccc(Nc2nnc(-c3ccc(Cl)cc3)c3ccccc23)cc1,MTT,10 µM,24 h,viability,3.45%
COc1ccc(-c2cc(-c3cc(OC)ccc3OC)c3c(=O)[nH]c(=O)[nH]c3n2)cc1,MTT,,48 h,IC50,14.3 µM
CC(=O)c1nn(-c2ccc(C)cc2)/c(=N/N=C(\C)c2ccc(NC(=O)c3ccccc3)cc2)s1,MTT,2.5 µM,,viability,6.47%
CC(=NNC(=O)c1cccnc1)c1ccc(Nc2nnc(-c3ccc(Cl)cc3)c3ccccc23)cc1,MTT,0.312 µM,24 h,viability,100%
Cc1ccc(-c2cc(-c3ccc(N(C)C)cc3)c3c(=O)[nH]c(=O)[nH]c3n2)cc1,MTT,,48 h,IC50,10.1 µM
C[C@@H]1CC[C@@H]([C@](O)(CNCc2ccccc2)COCc2ccc(F)cc2)[C@H](OCc2ccc(F)cc2)C1,MTT,30 µM,72 h,inhibition,100%
O=C(Nc1ccc(Oc2nnc(-c3ccc(Cl)cc3)c3ccccc23)cc1)c1cccc([N+](=O)[O-])c1,MTT,0.625 µM,24 h,viability,9.78%
CCOC(=O)c1nn(-c2cccc(Cl)c2)/c(=N/N=C(\C)c2ccc(NC(=O)c3ccc(Cl)cc3)cc2)s1,MTT,0.156 µM,,viability,21.9%
COc1ccc(-c2cc(-c3ccc(Br)cc3)c3c(=O)n(C)c(=O)n(C)c3n2)cc1,MTT,,48 h,IC50,29.4 µM
C[C@@H]1CC[C@@H]([C@](O)(CNCc2ccccc2)COCc2ccccc2)[C@H](OCc2ccccc2)C1,MTT,10 µM,72 h,inhibition,84.1%
O=C(Nc1ccccc1)Nc1ccc(Oc2nnc(-c3ccc(Cl)cc3)c3ccccc23)cc1,MTT,0.312 µM,24 h,viability,11.3%
C[C@@H]1CC[C@@H]([C@@](O)(CNCc2cccc3ccccc23)COCc2ccccc2)[C@H](OCc2ccccc2)C1,MTT,10 µM,72 h,inhibition,82.9%
CC(=NNC(=O)c1ccccc1O)c1ccc(Nc2nnc(-c3ccc(Cl)cc3)c3ccccc23)cc1,MTT,1.25 µM,24 h,viability,90.3%
